# Source: the RNAGym collection of RNA variant scans (doi:10.1002/anie.201605470)
# B1: Osa-1-4 twister ribozyme (parent)
# chain: CCGCCUAACACUGCCAAUGCCGGUCCCAAGCCCGGAUAAAAGUGGAGGGGGCGG
# Variants of: B1
# Assay: self-cleavage, relative activity (ratio to wild type); higher = more cleavage; co-transcriptional
# How it was run: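 For each read, cleavage status was taken from whether upstream sequence was present. The reads came from an Oryza sativa twister ribozyme of 54 nucleotides, whose DNA template was synthesised with 97 % wild-type base and 1 % of each other base at the 48 positions downstream of the cleavage site. The template was transcribed in vitro at 37 °C for 2 h with co-transcriptional self-cleavage, and the RNA was reverse-transcribed using a template-switching oligonucleotide, PCR-amplified and deep-sequenced. Relative activity is the fraction cleaved normalised to wild type.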
row,Variant,self-cleavage
1,CCGCCUAACACUGCCAAUGCCGGUCCCAAGCCCGGAUAAAAGUGCAUGGGGCGG,0.05
2,CCGCCUAACACUGCCAAUGCCGGUCCCAAGCCCGGAUAAAAGUGCAAGGGGCGG,0.05
3,CCGCCUAACACUGCCAAUGCCGGUCCCAAGCCCGGAUAAAAGUGCACGGGGCGG,0.05
4,CCGCCUAACACUGCCAAUGCCGGUCCCAAGCCCGGAUAAAAGUGUACGGGGCGG,0.04
5,CCGCCUAACACUGCCAAUGCCGGUCCCAAGCCCGGAUAAAAGUGUAUGGGGCGG,0.06
6,CCGCCUAACACUGCCAAUGCCGGUCCCAAGCCCGGAUAAAAGUGUAAGGGGCGG,0.04
7,CCGCCUAACACUGCCAAUGCCGGUCCCAAGCCCGGAUAAAAGUGCAGGGGCCGG,0.05
8,CCGCCUAACACUGCCAAUGCCGGUCCCAAGCCCGGAUAAAAGUGCAGGGGUCGG,0.05
9,CCGCCUAACACUGCCAAUGCCGGUCCCAAGCCCGGAUAAAAGUGCAGGGGACGG,0.06
10,CCGCCUAACAGUGCCAAUGCCGGUCCCAAGCCCGGAUAAAAGUGGCGGGGGCGG,0.03
11,CCGCCUAACAUUGCCAAUGCCGGUCCCAAGCCCGGAUAAAAGUGGCGGGGGCGG,0.05
12,CCGCCUAACAAUGCCAAUGCCGGUCCCAAGCCCGGAUAAAAGUGGCGGGGGCGG,0.04
13,CCGCCUAACACGGCCAAUGCCGGUCCCAAGCCCGGAUAAAAGUGCAGGGGGCGG,0.05
14,CCGCCUAACACCGCCAAUGCCGGUCCCAAGCCCGGAUAAAAGUGCAGGGGGCGG,0.05
15,CCGCCUAACACAGCCAAUGCCGGUCCCAAGCCCGGAUAAAAGUGCAGGGGGCGG,0.06
16,CCGCCUAACACUGCCAAUGCCGGUCCCAAGCCCGGAUAAAAGUGCAGGGGGCCG,0.05
17,CCGCCUAACACUGCCAAUGCCGGUCCCAAGCCCGGAUAAAAGUGCAGGGGGCAG,0.06
18,CCGCCUAACACUGCCAAUGCCGGUCCCAAGCCCGGAUAAAAGUGCAGGGGGCUG,0.06
19,CCGCCUAACACUGCCAAAGCCGGUCCCAAGCCCGGAUAAAAGUGCAGGGGGCGG,0.06
20,CCGCCUAACACUGCCAAGGCCGGUCCCAAGCCCGGAUAAAAGUGCAGGGGGCGG,0.09
21,CCGCCUAACACUGCCAACGCCGGUCCCAAGCCCGGAUAAAAGUGCAGGGGGCGG,0.1
22,CCGCCUAACACUGCCAAUGCCGGUCCCAAGCCCGGAUAAAAGUGCAGGGCGCGG,0.07
23,CCGCCUAACACUGCCAAUGCCGGUCCCAAGCCCGGAUAAAAGUGCAGGGUGCGG,0.06
24,CCGCCUAACACUGCCAAUGCCGGUCCCAAGCCCGGAUAAAAGUGCAGGGAGCGG,0.08

row,Variant,self-cleavage
1,CCGCCUAACACUGCCAAUGCCGGUCCCAAGCCCGGAUAAAAGUGGCGGGGGCGG,0.09
2,CCGCCUAACACUGGCAAUGCCGGUCCCAAGCCCGGAUAAAAGUGGCGGGGGCGG,0.03
3,CCGCCUAACACUGACAAUGCCGGUCCCAAGCCCGGAUAAAAGUGGCGGGGGCGG,0.02
4,CCGCCUAACACUGUCAAUGCCGGUCCCAAGCCCGGAUAAAAGUGGCGGGGGCGG,0.03
5,CCGCCUAACACUGCCAAUGCCGGUCCCAAGCCCGGAUAAAAGUGUAGGCGGCGG,0.02
6,CCGCCUAACACUGCCAAUGCCGGUCCCAAGCCCGGAUAAAAGUGUAGGAGGCGG,0.04
7,CCGCCUAACACUGCCAAUGCCGGUCCCAAGCCCGGAUAAAAGUGUAGGUGGCGG,0.04
8,CCGCCUAACACUGCCAAUGCCGGUCCCAAGCCCGGAAAAAAGUGUAGGGGGCGG,0.09
9,CCGCCUAACACUGCCAAUGCCGGUCCCAAGCCCGGACAAAAGUGUAGGGGGCGG,0.17
10,CCGCCUAACACUGCCAAUGCCGGUCCCAAGCCCGGAGAAAAGUGUAGGGGGCGG,0.21
11,CCGCCUAACACUGCCAAUGACGGUCCCAAGCCCGGAUAAAAGUGGCGGGGGCGG,0.04
12,CCGCCUAACACUGCCAAUGGCGGUCCCAAGCCCGGAUAAAAGUGGCGGGGGCGG,0.03
13,CCGCCUAACACUGCCAAUGUCGGUCCCAAGCCCGGAUAAAAGUGGCGGGGGCGG,0.07
14,CCGCCUAACACUGCCAAUGCCGGUCCCAAGCCCGGAUAAAAGUGUAGGGGGCGA,0.1
15,CCGCCUAACACUGCCAAUGCCGGUCCCAAGCCCGGAUAAAAGUGUAGGGGGCGU,0.2
16,CCGCCUAACACUGCCAAUGCCGGUCCCAAGCCCGGAUAAAAGUGUAGGGGGCGC,0.06
17,CCGCCUAACACUGCCAAUGCCGGUCCCAAGCCCGGAUAAAAGUGUAGGGGCCGG,0.04
18,CCGCCUAACACUGCCAAUGCCGGUCCCAAGCCCGGAUAAAAGUGUAGGGGUCGG,0.05
19,CCGCCUAACACUGCCAAUGCCGGUCCCAAGCCCGGAUAAAAGUGUAGGGGACGG,0.08
20,CCGCCUAACACUGCCAAUGCCGGUCCCAAGCCCGGAUAAAAGUGUAGGGGGCUG,0.05
21,CCGCCUAACACUGCCAAUGCCGGUCCCAAGCCCGGAUAAAAGUGUAGGGGGCAG,0.07
22,CCGCCUAACACUGCCAAUGCCGGUCCCAAGCCCGGAUAAAAGUGUAGGGGGCCG,0.03
23,CCGCCUAACACAGCCAAUGCCGGUCCCAAGCCCGGAUAAAAGUGUAGGGGGCGG,0.06
24,CCGCCUAACACCGCCAAUGCCGGUCCCAAGCCCGGAUAAAAGUGUAGGGGGCGG,0.06
